Data as given in paper PMC3101112 (Cancer Management and Research, 2011).
pIC50: −log10 of the molar value. Several values for one entry are separate records, joined by “and”; a condition that tells them apart may be missing. Equal values may be shown once.

How the values were obtained:
EPHB2 = EPHB2 (Homo sapiens, UniProt P29323); test: Biochemical inhibition profile, EPHB2; settings: read-out: Biochemical Inhibition Profile IC50, EPHB2
[1] = system: MV4-11 cells containing the FLT3-ITD mutation; settings: animals; cited from earlier work
RAF = test: Biochemical inhibition profile, RAF; design: species or system Human; settings: read-out: Biochemical Inhibition Profile IC50, RAF
AML blasts = test: Antileukemia response assessment in patients; assay type: in vivo, human
How it was run: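 Response was judged by WHO criteria on bone marrow aspirates taken at baseline and after four weeks of daily oral dosing (two weeks after amendment). Peripheral blast counts were taken daily during the multidose visit. A sustained fall in peripheral blast counts lasting longer than four weeks also counted as a pharmacodynamic response.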

PDGF-Rb = PDGF-Rb (Homo sapiens, UniProt P09619); test: Biochemical inhibition profile, PDGF-Rb; settings: read-out: Biochemical Inhibition Profile IC50, PDGF-Rb
Chain of PDGF-Rb (P09619 33-1106): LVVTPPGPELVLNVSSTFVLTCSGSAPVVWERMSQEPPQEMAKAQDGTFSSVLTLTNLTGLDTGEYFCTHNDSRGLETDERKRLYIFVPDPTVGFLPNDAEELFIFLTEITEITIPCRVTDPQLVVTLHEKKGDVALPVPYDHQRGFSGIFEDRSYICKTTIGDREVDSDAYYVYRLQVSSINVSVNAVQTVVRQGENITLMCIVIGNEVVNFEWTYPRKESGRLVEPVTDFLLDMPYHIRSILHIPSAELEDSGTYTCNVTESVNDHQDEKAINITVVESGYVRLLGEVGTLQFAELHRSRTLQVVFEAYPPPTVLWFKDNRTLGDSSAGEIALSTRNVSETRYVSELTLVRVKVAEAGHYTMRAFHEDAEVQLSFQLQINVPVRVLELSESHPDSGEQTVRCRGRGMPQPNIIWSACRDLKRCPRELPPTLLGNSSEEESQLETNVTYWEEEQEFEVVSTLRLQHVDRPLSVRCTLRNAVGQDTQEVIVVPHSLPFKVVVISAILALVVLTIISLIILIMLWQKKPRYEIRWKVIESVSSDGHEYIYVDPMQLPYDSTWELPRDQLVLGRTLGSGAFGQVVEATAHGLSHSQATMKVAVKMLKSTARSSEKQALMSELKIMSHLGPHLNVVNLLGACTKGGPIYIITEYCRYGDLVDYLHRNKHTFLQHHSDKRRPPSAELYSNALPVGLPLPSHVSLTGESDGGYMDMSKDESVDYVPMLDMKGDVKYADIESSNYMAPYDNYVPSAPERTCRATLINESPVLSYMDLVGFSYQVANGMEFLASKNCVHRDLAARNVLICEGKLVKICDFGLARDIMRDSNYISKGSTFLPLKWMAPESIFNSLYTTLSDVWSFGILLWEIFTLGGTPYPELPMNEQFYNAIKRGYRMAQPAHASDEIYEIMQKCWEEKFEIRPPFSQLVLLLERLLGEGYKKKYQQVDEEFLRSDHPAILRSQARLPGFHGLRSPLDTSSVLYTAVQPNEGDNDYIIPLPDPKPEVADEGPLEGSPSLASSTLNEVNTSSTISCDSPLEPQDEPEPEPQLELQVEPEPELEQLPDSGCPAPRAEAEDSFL

[2] = system: pERK T202Y204 in HUVEC (with BSA); test: Cell-based target inhibition assay, HUVEC, VEGF, pERK with BSA; design: species or system human; settings: read-out: Cell-Based Target Inhibition Assays IC50, pERK T202Y204 (with BSA), activator VEGF, with BSA
[3] = system: CYP3A4, CYP2D6, and CYP2C9; test: Drug-drug interaction cocktail; assay type: in vivo, human; settings: AML patients, cocktail before and after multiple doses of 50 mg/day
How it was run: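 The probe cocktail was midazolam 0.2 mg (CYP3A4), dextromethorphan 30 mg (CYP2D6) and tolbutamide 500 mg (CYP2C9), given after a two-hour fast. It was dosed ~7 days before the single test-compound dose and again after two or four weeks of daily 50 mg oral test compound. Probe plasma concentration–time profiles were compared before and after treatment.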

[4] = Plasma pharmacokinetics in patients with relapsed AML; assay type: in vivo, human
How it was run: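 Relapsed AML patients got 50 mg test compound orally after an ~8 h fast, without the probe cocktail. Plasma was sampled over 48 h after a single dose and over 12 h after one week of once-daily dosing. Tmax, Cmax, AUC and oral clearance came from noncompartmental analysis.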

cKIT = cKIT (Homo sapiens, UniProt P10721); test: Biochemical inhibition profile, cKIT; settings: read-out: Biochemical Inhibition Profile IC50, cKIT
Chain of cKIT (P10721 26-976): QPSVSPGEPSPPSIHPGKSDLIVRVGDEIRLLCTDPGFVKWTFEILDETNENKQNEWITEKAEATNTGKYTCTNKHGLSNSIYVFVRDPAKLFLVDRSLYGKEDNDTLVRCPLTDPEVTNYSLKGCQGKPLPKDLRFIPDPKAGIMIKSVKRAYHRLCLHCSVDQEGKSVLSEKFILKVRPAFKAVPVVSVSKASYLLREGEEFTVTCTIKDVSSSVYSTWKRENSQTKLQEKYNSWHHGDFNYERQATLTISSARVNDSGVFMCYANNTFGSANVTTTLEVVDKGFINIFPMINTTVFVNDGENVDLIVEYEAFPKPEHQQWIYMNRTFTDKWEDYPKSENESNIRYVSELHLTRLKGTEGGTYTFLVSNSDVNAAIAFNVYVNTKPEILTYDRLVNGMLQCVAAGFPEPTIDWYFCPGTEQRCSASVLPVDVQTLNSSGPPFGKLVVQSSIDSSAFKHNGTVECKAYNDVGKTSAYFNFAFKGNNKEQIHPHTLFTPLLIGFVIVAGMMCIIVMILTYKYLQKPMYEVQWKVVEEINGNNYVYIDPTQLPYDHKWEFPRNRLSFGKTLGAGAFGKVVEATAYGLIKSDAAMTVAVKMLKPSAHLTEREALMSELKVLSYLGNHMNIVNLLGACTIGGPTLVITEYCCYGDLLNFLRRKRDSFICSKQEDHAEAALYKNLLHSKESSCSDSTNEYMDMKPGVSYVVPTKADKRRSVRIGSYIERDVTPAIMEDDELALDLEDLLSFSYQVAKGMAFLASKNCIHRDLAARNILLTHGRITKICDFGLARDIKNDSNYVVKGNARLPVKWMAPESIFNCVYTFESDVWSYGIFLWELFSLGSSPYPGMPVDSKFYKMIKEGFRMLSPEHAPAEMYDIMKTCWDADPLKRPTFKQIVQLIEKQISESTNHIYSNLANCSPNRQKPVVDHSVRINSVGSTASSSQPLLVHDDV

VEGF-R3 = VEGF-R3 (Homo sapiens, UniProt P35916); test: Biochemical inhibition profile, VEGF-R3; settings: read-out: Biochemical Inhibition Profile IC50, VEGF-R3
EPHA8 = EPHA8 (Homo sapiens, UniProt P29322); test: Biochemical inhibition profile, EPHA8; settings: read-out: Biochemical Inhibition Profile IC50, EPHA8
Chain of EPHA8 (P29322 28-1005): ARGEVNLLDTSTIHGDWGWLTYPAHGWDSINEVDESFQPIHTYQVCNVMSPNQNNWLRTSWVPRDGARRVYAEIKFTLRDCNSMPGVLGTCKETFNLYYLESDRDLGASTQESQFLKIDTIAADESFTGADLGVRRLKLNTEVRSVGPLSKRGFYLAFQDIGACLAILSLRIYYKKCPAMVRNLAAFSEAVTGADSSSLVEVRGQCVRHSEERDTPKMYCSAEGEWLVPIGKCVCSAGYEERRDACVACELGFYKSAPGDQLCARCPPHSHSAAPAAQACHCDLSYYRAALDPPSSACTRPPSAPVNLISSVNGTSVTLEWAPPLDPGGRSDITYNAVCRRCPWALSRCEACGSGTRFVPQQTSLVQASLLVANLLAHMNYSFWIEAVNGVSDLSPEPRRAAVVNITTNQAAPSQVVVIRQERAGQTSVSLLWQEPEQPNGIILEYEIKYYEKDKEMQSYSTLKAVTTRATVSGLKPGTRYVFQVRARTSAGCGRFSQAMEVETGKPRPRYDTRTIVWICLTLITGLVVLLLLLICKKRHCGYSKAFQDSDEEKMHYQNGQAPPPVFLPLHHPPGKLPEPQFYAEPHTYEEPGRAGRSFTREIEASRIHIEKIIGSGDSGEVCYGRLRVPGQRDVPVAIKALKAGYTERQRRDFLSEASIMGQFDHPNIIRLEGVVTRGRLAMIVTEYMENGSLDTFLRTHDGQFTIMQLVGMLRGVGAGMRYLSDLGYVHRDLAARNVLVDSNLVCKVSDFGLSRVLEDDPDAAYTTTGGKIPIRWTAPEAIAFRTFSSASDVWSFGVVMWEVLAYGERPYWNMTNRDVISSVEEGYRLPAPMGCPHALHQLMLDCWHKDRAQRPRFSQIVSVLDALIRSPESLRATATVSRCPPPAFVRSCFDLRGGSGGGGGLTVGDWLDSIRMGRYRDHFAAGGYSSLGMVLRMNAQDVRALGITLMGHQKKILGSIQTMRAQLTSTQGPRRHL

[5] = system: pFLT3, pcKIT, pS6 in AML blasts; test: Flow cytometry of phosphoproteins in AML blasts of patients; assay type: in vivo, human; settings: after multiple dosing 50 mg/day; at least three patients (B, C, and E)
How it was run: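 Patient blood or marrow samples reached a central lab within 48 h. […] Peripheral CD34+CD11− cells were gated on a 3-laser FACSCanto II. Sampling was predose, day 1, 8, 15 and end of study. Read-out was MEFL.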

KDR = KDR (Homo sapiens, UniProt P35968); test: Biochemical inhibition profile, KDR; settings: read-out: Biochemical Inhibition Profile IC50, KDR
EPHA4 = EPHA4 (Homo sapiens, UniProt P54764); test: Biochemical inhibition profile, EPHA4; settings: read-out: Biochemical Inhibition Profile IC50, EPHA4
pERK T202Y204 in HUVEC = test: Cell-based target inhibition assay, HUVEC, VEGF, pERK; design: species or system human; settings: read-out: Cell-Based Target Inhibition Assays IC50, pERK T202Y204, activator VEGF
EPHB4 = EPHB4 (Homo sapiens, UniProt P54760); settings: read-out: Cell-Based Target Inhibition Assays IC50, pEphB4 Y590/Y596; HEK293-Clone 25; stable over-expression of EphB4
[6] = also reversible lymphoid necrosis of Peyer's patches, skin depigmentation or whitening of the hair; cited from earlier work
EPHA5 = EPHA5 (Homo sapiens, UniProt P54756); test: Biochemical inhibition profile, EPHA5; settings: read-out: Biochemical Inhibition Profile IC50, EPHA5
Chain of EPHA5 (P54756 25-1037): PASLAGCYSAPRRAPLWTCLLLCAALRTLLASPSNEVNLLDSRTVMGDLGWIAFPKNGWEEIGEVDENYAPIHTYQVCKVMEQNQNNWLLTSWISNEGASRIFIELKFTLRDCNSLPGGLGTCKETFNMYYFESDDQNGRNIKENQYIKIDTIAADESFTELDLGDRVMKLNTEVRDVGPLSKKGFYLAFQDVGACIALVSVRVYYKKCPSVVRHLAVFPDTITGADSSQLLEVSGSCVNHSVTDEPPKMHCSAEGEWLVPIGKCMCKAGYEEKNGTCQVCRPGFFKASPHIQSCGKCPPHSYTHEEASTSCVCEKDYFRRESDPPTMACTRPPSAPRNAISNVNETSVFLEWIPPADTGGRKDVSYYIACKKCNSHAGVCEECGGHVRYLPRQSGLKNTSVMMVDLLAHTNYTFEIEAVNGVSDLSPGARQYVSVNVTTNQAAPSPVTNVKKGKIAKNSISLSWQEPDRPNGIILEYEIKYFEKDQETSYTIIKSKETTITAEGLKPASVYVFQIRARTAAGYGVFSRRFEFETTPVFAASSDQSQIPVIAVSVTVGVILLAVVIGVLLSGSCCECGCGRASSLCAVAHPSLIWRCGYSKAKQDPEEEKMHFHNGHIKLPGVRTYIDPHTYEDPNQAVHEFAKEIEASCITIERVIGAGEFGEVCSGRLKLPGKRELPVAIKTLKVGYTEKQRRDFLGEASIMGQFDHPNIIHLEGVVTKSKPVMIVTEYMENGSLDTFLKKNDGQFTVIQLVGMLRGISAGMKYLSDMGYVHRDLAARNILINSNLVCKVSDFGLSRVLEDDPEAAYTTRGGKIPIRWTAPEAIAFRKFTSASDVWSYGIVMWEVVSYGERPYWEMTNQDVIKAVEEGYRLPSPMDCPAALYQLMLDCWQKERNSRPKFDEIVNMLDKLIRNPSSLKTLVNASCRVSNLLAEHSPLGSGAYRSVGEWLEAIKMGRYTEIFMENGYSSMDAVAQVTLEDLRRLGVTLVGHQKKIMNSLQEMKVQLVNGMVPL

p70S6K = p70S6K (Homo sapiens, UniProt P23443); test: Biochemical inhibition profile, p70S6K; settings: at 20 μM
EPHA7 = EPHA7 (Homo sapiens, UniProt Q15375); test: Biochemical inhibition profile, EPHA7; settings: read-out: Biochemical Inhibition Profile IC50, EPHA7
Chain of EPHA7 (Q15375 28-998): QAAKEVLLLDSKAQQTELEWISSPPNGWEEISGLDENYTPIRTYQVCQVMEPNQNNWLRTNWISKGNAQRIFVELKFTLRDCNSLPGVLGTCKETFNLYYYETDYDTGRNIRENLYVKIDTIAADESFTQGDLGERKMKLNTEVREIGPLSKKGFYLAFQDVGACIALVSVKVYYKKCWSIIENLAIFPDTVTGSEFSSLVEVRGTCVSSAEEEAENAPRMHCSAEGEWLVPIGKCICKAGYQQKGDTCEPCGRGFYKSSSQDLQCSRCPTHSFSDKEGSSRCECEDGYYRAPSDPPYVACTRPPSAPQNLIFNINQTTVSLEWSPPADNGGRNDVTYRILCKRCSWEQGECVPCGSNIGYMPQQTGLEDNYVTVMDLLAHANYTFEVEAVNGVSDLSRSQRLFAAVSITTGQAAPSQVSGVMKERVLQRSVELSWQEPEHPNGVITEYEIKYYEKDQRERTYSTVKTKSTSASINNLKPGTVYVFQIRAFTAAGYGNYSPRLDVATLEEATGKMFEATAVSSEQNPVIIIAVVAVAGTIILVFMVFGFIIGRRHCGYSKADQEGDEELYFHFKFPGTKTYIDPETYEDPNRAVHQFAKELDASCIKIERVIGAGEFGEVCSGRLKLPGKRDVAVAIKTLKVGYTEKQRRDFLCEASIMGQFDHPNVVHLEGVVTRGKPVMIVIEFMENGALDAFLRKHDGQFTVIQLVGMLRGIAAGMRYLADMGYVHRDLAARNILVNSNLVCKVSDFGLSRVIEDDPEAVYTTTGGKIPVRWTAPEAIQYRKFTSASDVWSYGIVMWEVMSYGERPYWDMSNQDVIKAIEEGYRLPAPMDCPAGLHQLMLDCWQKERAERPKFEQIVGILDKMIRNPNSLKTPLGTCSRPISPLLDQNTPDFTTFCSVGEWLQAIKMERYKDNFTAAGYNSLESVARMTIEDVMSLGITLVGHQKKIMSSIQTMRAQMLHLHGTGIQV

[7] = system: human ether-à-go-go-related gene (hERG); settings: read-out: hERG IC50; ref data on file, Eli Lilly and Company; cited from earlier work
[8] = AML patients, single and multiple oral doses 50 mg
[9] = Visit 0, single oral dose 50 mg, Max of N 5
[10] = Visit 0, single oral dose 50 mg, Min of N 5
[11] = Visit 0, single oral dose 50 mg, individual subjects (AML patients)
[12] = Visit 1, multiple oral doses 50 mg once daily, Max of N 5
[13] = Visit 1, multiple oral doses 50 mg once daily, Min of N 5
[14] = Visit 2, after multiple oral doses 50 mg, Max of N 2
[15] = Visit 2, after multiple oral doses 50 mg, Min of N 2

Structure (SMILES): Cc1cc(-c2ccn3c(-c4ccc(CC(=O)Nc5cccc(C(F)(F)F)c5)c(F)c4)cnc3c2)ccn1 [LY2457546]
- pIC50 (EPHB2): 7.34
- Potency relative to sunitinib in controlling leukemia growth [1]: 10 fold
- pIC50 (RAF): 6.58
- Antileukemia response (AML blasts; five treated patients, 50 mg/day): No medically relevant responses
- Leukocyte and blast cell counts (AML blasts; one of the five patients (B), through day 10): significant but transient decrease
- pIC50 (PDGF-Rb): 7.59
- pIC50 [2]: 7.38
- Drug-drug interactions with midazolam, tolbutamide, and dextromethorphan [3]: No consistent drug–drug interactions
- Elimination within 24 hours ([4]; AML patients, 50 mg/day orally): virtually no elimination
- Accumulation in plasma [4, 8]: Extensive accumulation
- Terminal elimination half-life [4, 8]: no terminal elimination half-life could be defined
- AUC0_24, Max [4, 9]: 41500 ng·h/mL
- AUClast, Max [4, 9]: 79200 ng·h/mL
- Clast, Max [4, 9]: 1354.06 ng/mL
- Cmax, Max [4, 9]: 2406.55 ng/mL
- Tlast, Max [4, 9]: 48 h
- Tmax, Max [4, 9]: 48 h
- AUC0_24, Min [4, 10]: 1850 ng·h/mL
- AUClast, Min [4, 10]: 1850 ng·h/mL
- Clast, Min [4, 10]: 78.459 ng/mL
- Cmax, Min [4, 10]: 105.113 ng/mL
- Tlast, Min [4, 10]: 24 h
- Tmax, Min [4, 10]: 2 h
- AUC0_24 [4, 11]: 2520 ng·h/mL and 8930 ng·h/mL and 41500 ng·h/mL and 1850 ng·h/mL and 3420 ng·h/mL
- AUClast [4, 11]: 6030 ng·h/mL and 16100 ng·h/mL and 79200 ng·h/mL and 1850 ng·h/mL and 3420 ng·h/mL
- Clast [4, 11]: 154.876 ng/mL and 302.003 ng/mL and 1354.06 ng/mL and 105.113 ng/mL and 78.459 ng/mL
- Cmax [4, 11]: 154.876 ng/mL and 604.581 ng/mL and 2406.55 ng/mL and 105.113 ng/mL and 394.238 ng/mL
- Tlast [4, 11]: 48 h and 24 h
- Tmax [4, 11]: 48 h and 2 h and 4 h and 24 h
- AUC0_24, Max ([4]; Visit 1, multiple oral doses 50 mg once daily, Max of N 3): 69100 ng·h/mL
- AUClast, Max [4, 12]: 69200 ng·h/mL
- Clast, Max [4, 12]: 2830.537 ng/mL
- Cmax, Max [4, 12]: 3812.913 ng/mL
- Tlast, Max [4, 12]: 48 h
- Tmax, Max [4, 12]: 8 h
- AUC0_24, Min ([4]; Visit 1, multiple oral doses 50 mg once daily, Min of N 3): 2320 ng·h/mL
- AUClast, Min [4, 13]: 3610 ng·h/mL
- Clast, Min [4, 13]: 28.097 ng/mL
- Cmax, Min [4, 13]: 123.44 ng/mL
- Tlast, Min [4, 13]: 8 h
- Tmax, Min [4, 13]: 0 h
- AUC0_24, Max [4, 14]: 41500 ng·h/mL
- AUClast, Max [4, 14]: 93400 ng·h/mL
- Clast, Max [4, 14]: 2190.006 ng/mL
- Cmax, Max [4, 14]: 2190.006 ng/mL
- Tlast, Max [4, 14]: 48 h
- Tmax, Max [4, 14]: 48 h
- AUC0_24, Min [4, 15]: 18500 ng·h/mL
- AUClast, Min [4, 15]: 38400 ng·h/mL
- Clast, Min [4, 15]: 708.777 ng/mL
- Cmax, Min [4, 15]: 1087.972 ng/mL
- Tlast, Min [4, 15]: 48 h
- Tmax, Min [4, 15]: 0 h
- pIC50 (cKIT): 7.13
- pIC50 (VEGF-R3): 7.47
- pIC50 (EPHA8): 7.47
- Expression of pFLT3 and pcKIT [5]: reduced expression
- pIC50 (KDR): 7.55
- pIC50 (EPHA4): 6.80
- pIC50 (pERK T202Y204 in HUVEC): 8.69
- pIC50 (EPHB4): 8.04
- Toxicities in preclinical toxicology studies [6]: reversible bone marrow toxicity, minimal liver inflammation, reversible physeal dysplasia
- pIC50 (EPHA5): 7.97
- p70S6K percent inhibition at 20 μM (p70S6K): 75.9%
- pIC50 (EPHA7): 6.66
- pIC50 [7]: 6.70
